ERAP1 inh: blocks human ERAP1 aminopeptidase activity; inhibition, % at 10.7 µM; recombinant ERAP1, Leu-AMC fluorescence, 60 min; AID 652197; 0.15% of 340,000 active;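 active = mean replicate inhibition of at least 30%, or all replicates individually reaching that 30% level; inactive = mean below 30% and not every replicate reaching it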
S100A4 MyoIIA: S100A4-myosin IIA interaction inhibition. P26447. S100A4/TAMRA-MyoIIA peptide fluorescence polarization. inhibition, % at 10.7 µM. 0.14% of 360,000 active. AID 652163;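 active = mean inhibition of at least 70% across replicates, with every replicate also reaching that level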
Target sequence (P26447 whole entry, looked up): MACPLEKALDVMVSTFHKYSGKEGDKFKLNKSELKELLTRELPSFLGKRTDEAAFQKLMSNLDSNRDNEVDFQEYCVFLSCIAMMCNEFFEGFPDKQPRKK
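Material: S100A4 monomer (human). Medium: Calcium-containing HEPES buffer, pH 7.2. Probe or stimulus: labelled myosin peptide probe, 5 nM. Compound dosing: one concentration per compound. Timing: polarization read 5 min after assay mix addition, stable 5–60 min. Benchmarks: DMSO as neutral control, TFP as positive control.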
PDI turbidity: PDI (human) enzyme inhibition; PDI insulin aggregation turbidity, A650, 90 min; inhibition, % at 10 µM; 0.052% of 350,000 active;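 active = mean inhibition across replicates of 30% or more, whatever share of single replicates reach that level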
ERp5 inh: inhibitors of human ERp5 | inhibition, % at 9.99 µM | 0.05% of 350,000 active | ERp5 insulin aggregation, absorbance 650 nm, 90 min | AID 651711 | Q15084;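 active = mean replicate inhibition above about 25%, with every replicate also reaching it, limit read from the data, passing the limit was not always enough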
FGF22 binding: FGF22 (human) thermal shift binding; activity (Tm shift, normalised), % at 9.99 µM; 1.5% of 340,000 active; recombinant FGF22 thermal shift, SYPRO orange fluorescence; percent of sucrose octasulfate shift, DMSO zero; Q9HCT0;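 active = mean Tm shift, scaled 0 neutral to 100 positive control, at about 1.3% or above, every replicate too, limit read from the data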
Target sequence (Q9HCT0 whole entry, looked up): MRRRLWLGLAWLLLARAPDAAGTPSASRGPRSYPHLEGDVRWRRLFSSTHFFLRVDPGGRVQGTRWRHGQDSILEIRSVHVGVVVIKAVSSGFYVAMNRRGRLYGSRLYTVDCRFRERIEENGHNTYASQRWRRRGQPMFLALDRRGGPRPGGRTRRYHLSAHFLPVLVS
Each line names hits and unclear results; the compound was inactive in the other large screens. The entries come from a sample that favours hits as a whole.

O=C(CCn1c(=S)[nH]c2ccccc2c1=O)N1CCOCC1	none
O=C(CNC(=O)OCc1ccccc1)Nc1ccc(F)cc1	ERAP1 inh 32.3
O=C(O)c1cccc(-n2sc3ccccc3c2=O)c1	ERAP1 inh 90
COc1ccccc1/C=N/NC(=O)CCn1cnc2ccccc21	FGF22 binding 44
C[C@@H]1CN([C@@H](C)CO)C(=O)c2cc(NS(=O)(=O)c3cn(C)cn3)ccc2O[C@@H]1CN(C)Cc1ccc(C(F)(F)F)cc1	none (no result: PDI turbidity)
C[C@H]1CCC/C=C/[C@@H]2C[C@H](O)C[C@H]2[C@H](O)[C@H](S(=O)c2ccc(O)cc2)CC(=O)O1 (some centres not stated)	ERAP1 inh 67
C[C@H](CO)N1C[C@H](C)[C@@H](CN(C)Cc2ccc(C(=O)Nc3ccccc3N)cc2)Oc2ccc(NC(=O)Cc3cn(C)c4ccccc34)cc2CC1=O	none (no result: PDI turbidity)
COc1ccc(-c2[nH]ncc2CN(C)Cc2cccnc2)c(OC)c1	FGF22 binding 43
O=C(NC(=S)Nc1ccc(N2CCOCC2)cc1)c1ccc2c(c1)OCCO2	none (no result: ERAP1 inh, S100A4 MyoIIA, ERp5 inh, FGF22 binding)
CC(=O)c1ccc(NC2OC(CO)C(O)C(O)C2O)cc1 (configuration not stated)	none (no result: ERAP1 inh, S100A4 MyoIIA, ERp5 inh, FGF22 binding)
COc1cccc(/C=C2/NC(=O)NC2=O)c1OCC(=O)Nc1ccccc1	FGF22 binding 43
O=S(=O)(c1ccc(NCCCO)nc1)N1CCOCC1	none
CS(=O)(=O)N1CCN(c2ccc([N+](=O)[O-])c(N3CCOCC3)c2)CC1	none (no result: ERAP1 inh, S100A4 MyoIIA, ERp5 inh, FGF22 binding)
Cc1cccc(C(=O)OCC(=O)NN2C(=O)NC3(CCCCC3)C2=O)c1	none
Cc1ccccc1C(=O)NCCN1CCOCC1	FGF22 binding 44
C1=CCN(c2nc(N3CCOCC3)nc(N3CCCc4ccccc43)n2)CC1	FGF22 binding 44
Cc1ccc2c(c1)sc(=NC(=O)c1cccs1)n2C	FGF22 binding 43
COc1ccc(Cl)cc1C(=O)OCC(=O)N(CC(C)C)c1c(N)n(Cc2ccccc2)c(=O)[nH]c1=O	none
CCOc1cc(/C=N/n2cnnc2)ccc1OS(=O)(=O)c1ccc(C)cc1	FGF22 binding 44
COc1cc([N+](=O)[O-])ccc1N/C=C/C(=O)c1cccs1	none (no result: ERAP1 inh, S100A4 MyoIIA, ERp5 inh, FGF22 binding)
COC(=O)NC1(C(F)(F)F)C(=O)Nc2c1c(=O)n(C)c(=O)n2C (configuration not stated)	FGF22 binding 43
CNC[C@H]1Oc2ccc(NS(=O)(=O)c3cccs3)cc2CC(=O)N([C@H](C)CO)C[C@H]1C	none (no result: PDI turbidity)
NC(=O)c1ccc(NC(=O)COc2ccc([N+](=O)[O-])cc2Cl)cc1	FGF22 binding 43.3
Cc1cccn2c(=O)c3cc(C(=O)NCC4CCCO4)c(=N)n(CC4CCCO4)c3nc12 (configuration not stated)	ERAP1 inh 82
CC(=O)Nc1cccc(C(=O)OCc2ccc([N+](=O)[O-])cc2)c1	FGF22 binding 43.2
CCCC#Cc1ccc2c(c1)O[C@@H](CN(C)Cc1cccnc1)[C@H](C)CN([C@H](C)CO)S2(=O)=O	none (no result: PDI turbidity)
FC(F)(F)c1cnc(-c2cnc(-c3ccccn3)nc2)c(Cl)c1	none
COc1cccc2c1OCC/C2=N\NC(=O)C(C)Oc1ccc([N+](=O)[O-])cc1 (configuration not stated)	FGF22 binding 62.0
CC(C)CC(NC(=O)CC12CC3CC(CC(C3)C1)C2)C(=O)NC1=NCCS1 (configuration not stated)	FGF22 binding 42.9
CC(C)CC#Cc1cnc2c(c1)C(=O)N([C@H](C)CO)C[C@H](C)[C@H](CN(C)Cc1ccccc1C(=O)O)O2	ERp5 inh 37 (no result: PDI turbidity)
CN(C)C(=O)C[C@@H]1C[C@H]2c3cc(NS(C)(=O)=O)ccc3O[C@H]2[C@@H](CO)O1	ERp5 inh 93 (no result: PDI turbidity)
Cc1cc2cc(CNC(=O)c3cccc([N+](=O)[O-])c3)ccc2n1C	S100A4 MyoIIA inconclusive (no result: PDI turbidity)
CC(=O)c1cccc(NC(=O)CNC(=O)c2cc3ccccc3o2)c1	none
COc1ccc(-c2cc(=O)oc3cc(O)ccc23)cc1	none
COc1ccc(/C=C(\NC(=O)c2ccc([N+](=O)[O-])cc2)C(=O)N2CCOCC2)cc1	FGF22 binding 43
Cn1cc(Cl)c(C(=O)NC(=S)Nc2sc3c(c2C#N)CCCCC3)n1	FGF22 binding 52
O=C(/C=C/c1ccc(Cl)c([N+](=O)[O-])c1)Nc1ccc(NC(=O)c2ccco2)cc1	none
O=[N+]([O-])c1ccc2c(c1)-c1ccccc1C2O (configuration not stated)	ERAP1 inh 39
Cn1c(CCC(=O)Nc2cc(S(C)(=O)=O)ccc2Cl)nc2cc(S(=O)(=O)N3CCOCC3)ccc21	ERAP1 inh 63
Cc1c(NC(=O)c2cccc(S(=O)(=O)N(C)c3ccccc3)c2)c(=O)n(-c2ccccc2)n1C	none
CCN(C(=O)COC(=O)C12CC3CC(CC(O)(C3)C1)C2)c1c(N)n(Cc2ccccc2)c(=O)[nH]c1=O	none
CC(=O)c1cccc(N(C(=O)c2ccco2)C(C(=O)NC2CCCC2)c2ccc(N3CCOCC3)cc2)c1 (configuration not stated)	FGF22 binding 42.9
C[C@H]1CN([C@@H](C)CO)C(=O)Cc2cc(NS(=O)(=O)c3cccs3)ccc2O[C@H]1CN(C)Cc1ccc(-c2ccccc2)cc1	none (no result: PDI turbidity)
O=C(C[C@H]1CC[C@H]2[C@@H](COC[C@H](O)CN2Cc2ccc3c(c2)OCO3)O1)N1CCOCC1	none (no result: PDI turbidity)
C[C@@H]1[C@@H](Sc2ccccc2)CC(=O)O[C@@H]1c1ccc(-c2ccccc2)cc1	none
FC(F)(F)c1cccc(NC(=S)N2CCN(c3ccccn3)CC2)c1	FGF22 binding 44
Cc1nc2sc(C(=O)OCC(=O)N3c4ccccc4CC3C)c(C)c2c(=O)[nH]1 (configuration not stated)	FGF22 binding 43
Cc1cc(C(=O)CCl)c(C)n1Cc1ccco1	FGF22 binding 43
CC1=C(C#N)C(=O)NC(=O)/C1=C\c1ccc(-c2cc(C)c(C)cc2[N+](=O)[O-])o1	FGF22 binding 1.6
O=C(NCc1cccnc1)c1c(O)c2cccc3c2n(c1=O)CCC3	FGF22 binding 43
COc1ccc2c(C)cc(N3CCN(Cc4ccccc4)CC3)nc2c1	ERAP1 inh 37
N#CCC(=O)Nc1cc(C(F)(F)F)ccc1N1CCOCC1	none
C[C@@H]1CCCCO[C@H](CN(C)C(=O)C2CCCCC2)[C@@H](C)CN([C@H](C)CO)C(=O)c2cc(NC(=O)Nc3cccc4ccccc34)ccc2O1	FGF22 binding 1.3 (no result: PDI turbidity)
Cc1ccc(C(=O)Nc2c(C)cc(-c3ccccc3)oc2=O)cc1	FGF22 binding 43
O=C(NCCc1ccc(Cl)cc1)c1ccc2nc[nH]c2c1	FGF22 binding 43
OC(CN1CCN(c2ccccc2)CC1)c1c[nH]c2ccccc12 (configuration not stated)	none (no result: ERAP1 inh, S100A4 MyoIIA, ERp5 inh, FGF22 binding)
S=c1cnc2ccccc2[nH]1	FGF22 binding 43
Cc1ccc2cc(CN(Cc3ccco3)C(=S)NCC3CCCO3)c(=O)[nH]c2c1 (configuration not stated)	none (no result: ERAP1 inh, S100A4 MyoIIA, ERp5 inh, FGF22 binding)
COc1ccc(S(=O)(=O)Nc2ccc3c(c2)C(=O)N([C@H](C)CO)C[C@@H](C)[C@H](CN(C)C(=O)Nc2ccc(C(F)(F)F)cc2)OCCCC[C@@H](C)O3)cc1	FGF22 binding 1.2 (no result: PDI turbidity)
O=C(C[C@H]1CC[C@H](NC(=O)c2cccnc2)[C@H](CO)O1)NCc1ccncn1	none (no result: PDI turbidity)
CN(C)c1cc(Nc2ccc(O)cc2)c([N+](=O)[O-])c2nonc12	none (no result: ERAP1 inh)
Cc1ccc(N2CCN(C(=S)Nc3ccccc3)CC2)cc1	FGF22 binding 43
CO[C@@H]1CN(C)C(=O)c2ccc(NC(=O)NC(C)C)cc2OC[C@@H](C)N(C(=O)CC2CC2)C[C@@H]1C	none (no result: PDI turbidity)
COc1ccc(S(=O)(=O)N(C)C[C@H]2OCCCC[C@H](C)Oc3ccc(NC(=O)Nc4cccc5ccccc45)cc3C(=O)N([C@H](C)CO)C[C@H]2C)cc1	FGF22 binding 1.7 (no result: PDI turbidity)
O=C(CSc1nnc(-c2ccco2)o1)N1CCN(c2ccccc2)CC1	FGF22 binding 43
